Reference: ChEMBL document CHEMBL4840316, “Structure-based screening for the discovery of 1,2,4-oxadiazoles as promising hits for the development of new anti-inflammatory agents interfering with eicosanoid biosynthesis pathways” (Eur J Med Chem, 2021)
The source made the active and inactive calls. The rule behind the calls is not given here.

How the values were obtained:
[1] = target: T1, Prostaglandin G/H synthase 1 (Ovis aries) (UniProt P05979); test: Inhibition of ovine COX-1 assessed as residual activity at 10 uM using arachidonic acid as substrate preincubated for 5 mins followed by substrate addition and measured after 5 mins by RP-HPLC method relative to control
T1 sequence (whole entry): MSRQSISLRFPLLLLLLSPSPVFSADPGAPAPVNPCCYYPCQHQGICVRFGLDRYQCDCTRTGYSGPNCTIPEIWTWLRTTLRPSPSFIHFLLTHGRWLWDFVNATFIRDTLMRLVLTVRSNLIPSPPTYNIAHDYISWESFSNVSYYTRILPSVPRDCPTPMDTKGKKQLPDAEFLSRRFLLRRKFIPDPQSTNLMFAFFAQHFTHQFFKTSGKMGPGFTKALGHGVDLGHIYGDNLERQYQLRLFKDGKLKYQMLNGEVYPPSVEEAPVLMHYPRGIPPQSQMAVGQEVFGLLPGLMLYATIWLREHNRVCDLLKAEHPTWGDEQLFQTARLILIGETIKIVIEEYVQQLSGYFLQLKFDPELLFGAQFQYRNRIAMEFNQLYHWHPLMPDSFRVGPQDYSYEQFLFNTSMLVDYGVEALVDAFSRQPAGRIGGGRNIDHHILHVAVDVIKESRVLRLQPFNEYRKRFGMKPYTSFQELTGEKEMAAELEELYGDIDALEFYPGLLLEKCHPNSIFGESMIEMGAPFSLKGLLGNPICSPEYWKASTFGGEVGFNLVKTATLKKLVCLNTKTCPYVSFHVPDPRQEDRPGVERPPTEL
In short: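 Ovine COX-1 (50 U/mL) or human recombinant COX-2 (20 U/mL) in 100 mM Tris pH 8 with 5 mM glutathione, 100 µM EDTA and 5 µM hemoglobin. Pre-incubated with compound or 0.1% DMSO for 5 min at room temperature, then 1 min at 37 °C. Started with AA (5 µM for COX-1, 2 µM for COX-2), run 5 min at 37 °C. 12-HHT measured by RP-HPLC.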

Prostaglandin E synthase = target: T2, Prostaglandin E synthase (Homo sapiens, UniProt O14684); test: Inhibition of mPGES-1 obtained from IL-beta stimulated human A549 cells microsomes assessed as residual activity by measuring conversion of PGH2 to PGE2 by cell-free RP-HPLC method; design: species or system Microsome
T2 sequence (O14684 whole entry): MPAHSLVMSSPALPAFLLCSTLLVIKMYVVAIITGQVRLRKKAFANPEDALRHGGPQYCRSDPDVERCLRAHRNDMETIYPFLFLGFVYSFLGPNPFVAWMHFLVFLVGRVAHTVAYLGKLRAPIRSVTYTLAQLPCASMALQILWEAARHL
In short: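 Microsomes from A549 cells stimulated with IL-1β (1 ng/ml) for 48 h. Diluted in 0.1 M potassium phosphate pH 7.4 with 2.5 mM glutathione. Pre-incubated 15 min on ice with compound (single 10 µM, or 0.03–10 µM for the curve) or 1% DMSO. 20 µM PGH2 added for 1 min; stopped with FeCl3/citric acid containing 11β-PGE2 standard. PGE2 measured by SPE and RP-HPLC. n = 3.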

Mus musculus [2] = test: Antiinflammatory activity in zymosan-induced CD-1 mouse peritonitis model assessed as reduction in zymosan-induced neutrophil recruitment at 10 mg/kg, ip treated with compound for 30 mins after 4 hrs zymosan stimulation by ELISA; type: functional, organism-based
In short: (§1)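 Male CD-1 mice (10–14 wk, 25–30 g), n = 6/group, injected i.p. with boiled zymosan A (500 mg/kg in PBS). Compound (0.1–10 mg/kg, DMSO/saline 1:3) given i.p. 30 min afterwards. Peritoneal lavage with 2 mL PBS at 4 or 24 h. Total leukocytes counted by automated counter with trypan blue, normalized to exudate. Mean ± S.D.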

Mus musculus [3] = test: Antiinflammatory activity in zymosan-induced CD-1 mouse peritonitis model assessed as reduction in zymosan-induced neutrophil recruitment at 1 mg/kg, ip treated with compound for 30 mins after 4 hrs zymosan stimulation by ELISA; type: functional, organism-based; in short: as §1
Mus musculus [4] = test: Antiinflammatory activity in zymosan-induced CD-1 mouse peritonitis model assessed as reduction in zymosan-induced IL-1beta level in peritoneal exudate at 10 mg/kg, ip treated with compound for 30 mins after 4 hrs zymosan stimulation by ELISA; type: functional, organism-based
In short: (§2)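 Male CD-1 mice (10–14 wk, 25–30 g), n = 6/group. Zymosan A (500 mg/kg in PBS, boiled) given i.p.; test compound (0.1–10 mg/kg in DMSO/saline 1:3) i.p. 30 min later. Exudates collected by 2 mL PBS lavage at 4 or 24 h. Cells spun at 4 °C and cytokines in supernatant measured by sandwich ELISA at 450 nm. Values normalized to exudate levels, mean ± S.D.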

Mus musculus [5] = test: Antiinflammatory activity in zymosan-induced CD-1 mouse peritonitis model assessed as reduction in zymosan-induced IL-1beta level in peritoneal exudate at 10 mg/kg, ip treated with compound for 30 mins after 24 hrs zymosan stimulation by ELISA; type: functional, organism-based; in short: as §2
Mus musculus [6] = test: Antiinflammatory activity in zymosan-induced CD-1 mouse peritonitis model assessed as reduction in zymosan-induced TNF-alpha level in peritoneal exudate at 10 mg/kg, ip treated with compound for 30 mins after 4 hrs zymosan stimulation by ELISA; type: functional, organism-based; in short: as §2
Mus musculus [7] = test: Antiinflammatory activity in zymosan-induced CD-1 mouse peritonitis model assessed as reduction in zymosan-induced TNF-alpha level in peritoneal exudate at 10 mg/kg, ip treated with compound for 30 mins after 24 hrs zymosan stimulation by ELISA; type: functional, organism-based; in short: as §2
Mus musculus [8] = test: Effect on IL-6 level in zymosan-induced CD-1 mouse peritonitis model in peritoneal exudate at 10 mg/kg, ip treated with compound for 30 mins after 4 to 24 hrs zymosan stimulation by ELISA; type: functional, organism-based; in short: as §2
Mus musculus [9] = test: Effect on IL-10 level in zymosan-induced CD-1 mouse peritonitis model in peritoneal exudate at 10 mg/kg, ip treated with compound for 30 mins after 4 to 24 hrs zymosan stimulation by ELISA; type: functional, organism-based; in short: as §2

Row | Activity [1] [%] | IC50 (Prostaglandin E synthase) [µM] | SMILES | Activity (Mus musculus [2]) | Activity (Mus musculus [3]) | Activity (Mus musculus [4]) | Activity (Mus musculus [5]) | Activity (Mus musculus [6]) | Activity (Mus musculus [7]) | Activity (Mus musculus [8]) | Activity (Mus musculus [9])
1 | 47.7 | – | Oc1cccc(CCc2nc(-c3ccc(-c4ccsc4)cc3)no2)c1 | – | – | – | – | – | – | – | –
2 | – | 3.6 | Oc1c(F)c(F)cc(-c2nc(-c3ccc(-c4ccsc4)cc3)no2)c1F | Active | Active | Active | Active | Active | Active | inactive | inactive
